In ChEMBL document CHEMBL5257020, “Discovery of a 9-mer Cationic Peptide (LTX-315) as a Potential First in Class Oncolytic Peptide” (J Med Chem, 2016):
Where a SMILES comes first, the peptide text is derived from it. [ ]: non-standard residue; d: D form. ξ: configuration not given here. ξDip = NC(C(=O)O)C(c1ccccc1)c1ccccc1

Key:
[1] = Cytotoxicity against human IGROV(CDDP) cells assessed as inhibition of cell proliferation incubated for 4 hrs by MTS assay; format: functional, cell-based
Outline: (§1)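 Cells grown in RPMI-1640 with 2 mM L-glutamine and 10% FBS, plated, then held 24 h at 37 °C. Adherent lines washed once in FBS-free medium. Cells exposed 4 h at 37 °C, 5% CO2 in FBS-free medium to 10 concentrations (1/4 steps, 400 μM top). 1% Triton X-100 served as positive control. MTS/PMS added for 2 h, then OD 490 nm read. IC50 from semilog curves; three independent experiments, quadruplicate wells.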

[2] = tested on: MCF7; experiment: Cytotoxicity against human MCF7 cells transfected with MDR1 assessed as inhibition of cell proliferation incubated for 4 hrs by MTS assay; format: functional, cell-based; conditions: MCF7, 4 h; outline: as §1
[3] = tested on: MCF7; experiment: Cytotoxicity against human MCF7 cells assessed as inhibition of cell proliferation incubated for 4 hrs by MTS assay; format: functional, cell-based; conditions: MCF7, 4 h; outline: as §1
[4] = tested on: CEM-VLB; experiment: Cytotoxicity against human CCRF-CEM/VLB cells assessed as inhibition of cell proliferation incubated for 4 hrs by MTS assay; format: functional, cell-based; outline: as §1
[5] = tested on: SK-OV-3; experiment: Cytotoxicity against human SK-OV-3 cells assessed as inhibition of cell proliferation incubated for 4 hrs by MTS assay; format: functional, cell-based; conditions: SK-OV-3, 4 h; outline: as §1
[6] = Cytotoxicity against human MRC5 cells assessed as inhibition of cell proliferation incubated for 4 hrs by MTT assay; format: toxicity, cell-based
Outline: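 MRC-5 human embryonic lung fibroblasts cultured in MEM with 2 mM L-glutamine and 10% FBS, without antibiotics, at 37 °C in humidified 5% CO2. Cultures were tested for mycoplasma. IC50 from three or more independent measurements, given as mean ± SD.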

[7] = tested on: A498; experiment: Cytotoxicity against human A498 cells assessed as inhibition of cell proliferation incubated for 4 hrs by MTS assay; format: functional, cell-based; conditions: A498, 4 h; outline: as §1
[8] = tested on: Toledo; experiment: Cytotoxicity against human Toledo cells assessed as inhibition of cell proliferation incubated for 4 hrs by MTS assay; format: functional, cell-based; outline: as §1
[9] = tested on: NAMALVA; experiment: Cytotoxicity against human NAMALVA cells assessed as inhibition of cell proliferation incubated for 4 hrs by MTS assay; format: functional, cell-based; outline: as §1
[10] = Cytotoxicity against human U-87 MG cells assessed as inhibition of cell proliferation incubated for 4 hrs by MTS assay; format: functional, cell-based, U-87MG ATCC; outline: as §1
[11] = tested on: Malme-3M; experiment: Cytotoxicity against human Malme-3M cells assessed as inhibition of cell proliferation incubated for 4 hrs by MTS assay; format: functional, cell-based; outline: as §1
[12] = tested on: A20; experiment: Cytotoxicity against mouse A20 lymphoma cells assessed as inhibition of cell proliferation incubated for 4 hrs by MTT assay; format: functional, cell-based; conditions: A20, 4 h
Outline: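 Murine A20 cells cultured in RPMI-1640 with 2 mM L-glutamine, 1.5 g/L sodium bicarbonate, 4.5 g/L glucose, 10 mM HEPES, 1.0 mM sodium pyruvate, 0.05 mM 2-mercaptoethanol and 10% FBS, without antibiotics, at 37 °C, 5% CO2. IC50 from three or more independent measurements, given as mean ± SD.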

[13] = Cytotoxicity against human HUVEC-C cells assessed as inhibition of cell proliferation incubated for 4 hrs by MTS assay; format: toxicity, cell-based; outline: as §1
[14] = tested on: PANC-1; experiment: Cytotoxicity against human PANC-1 cells assessed as inhibition of cell proliferation incubated for 4 hrs by MTS assay; format: functional, cell-based; conditions: PANC-1, 4 h; outline: as §1
[15] = tested on: HL-60; experiment: Cytotoxicity against human HL-60 cells assessed as inhibition of cell proliferation incubated for 4 hrs by MTS assay; format: functional, cell-based; conditions: HL-60, 4 h; outline: as §1
[16] = tested on: T47D; experiment: Cytotoxicity against human T47D cells assessed as inhibition of cell proliferation incubated for 4 hrs by MTS assay; format: functional, cell-based; outline: as §1
[17] = tested on: KARPAS-299; experiment: Cytotoxicity against human KARPAS-299 cells assessed as inhibition of cell proliferation incubated for 4 hrs by MTS assay; format: functional, cell-based; conditions: KARPAS-299, 4 h; outline: as §1
[18] = tested on: SK-HEP1; experiment: Cytotoxicity against human SK-HEP1 cells assessed as inhibition of cell proliferation incubated for 4 hrs by MTS assay; format: functional, cell-based; conditions: SK-HEP1, 4 h; outline: as §1
[19] = tested on: Daudi; experiment: Cytotoxicity against human Daudi cells assessed as inhibition of cell proliferation incubated for 4 hrs by MTS assay; format: functional, cell-based; outline: as §1
[20] = tested on: COLO 205; experiment: Cytotoxicity against human COLO 205 cells assessed as inhibition of cell proliferation incubated for 4 hrs by MTS assay; format: functional, cell-based; conditions: COLO 205, 4 h; outline: as §1
[21] = tested on: NCI-H460; experiment: Cytotoxicity against human NCI-H460 cells assessed as inhibition of cell proliferation incubated for 4 hrs by MTS assay; format: functional, cell-based; conditions: NCI-H460, 4 h; outline: as §1
[22] = tested on: Raji; experiment: Cytotoxicity against human Raji cells assessed as inhibition of cell proliferation incubated for 4 hrs by MTS assay; format: functional, cell-based; outline: as §1
[23] = tested on: CCRF-CEM; experiment: Cytotoxicity against human CCRF-CEM cells assessed as inhibition of cell proliferation incubated for 4 hrs by MTS assay; format: functional, cell-based; outline: as §1
[24] = tested on: RPMI-8226; experiment: Cytotoxicity against human RPMI-8226 cells assessed as inhibition of cell proliferation incubated for 4 hrs by MTS assay; format: functional, cell-based; conditions: RPMI-8226, 4 h; outline: as §1
[25] = tested on: HCT-116; experiment: Cytotoxicity against human HCT-116 cells assessed as inhibition of cell proliferation incubated for 4 hrs by MTS assay; format: functional, cell-based; conditions: HCT-116, 4 h; outline: as §1
[26] = Cytotoxicity against human Hs 445 cells assessed as inhibition of cell proliferation incubated for 4 hrs by MTS assay; format: functional, cell-based; conditions: Hs 445, 4 h; outline: as §1
[27] = tested on: HL60/ADR; experiment: Cytotoxicity against human HL60/ADR cells assessed as inhibition of cell proliferation incubated for 4 hrs by MTS assay; format: functional, cell-based; outline: as §1
[28] = tested on: A-431; experiment: Cytotoxicity against human A-431 cells assessed as inhibition of cell proliferation incubated for 4 hrs by MTS assay; format: functional, cell-based; conditions: A-431, 4 h; outline: as §1
[29] = Cytotoxicity against human MINO cells assessed as inhibition of cell proliferation incubated for 4 hrs by MTS assay; format: functional, cell-based; outline: as §1
[30] = tested on: SU-DHL-1; experiment: Cytotoxicity against human SU-DHL-1 cells assessed as inhibition of cell proliferation incubated for 4 hrs by MTS assay; format: functional, cell-based; conditions: SU-DHL-1, 4 h; outline: as §1
[31] = tested on: U-937; experiment: Cytotoxicity against human U-937 cells assessed as inhibition of cell proliferation incubated for 4 hrs by MTS assay; format: functional, cell-based; conditions: U-937, 4 h; outline: as §1
[32] = tested on: OVCAR-3; experiment: Cytotoxicity against human OVCAR-3 cells assessed as inhibition of cell proliferation incubated for 4 hrs by MTS assay; format: functional, cell-based; conditions: OVCAR-3, 4 h; outline: as §1
[33] = tested on: HepG2; experiment: Cytotoxicity against human HepG2 cells assessed as inhibition of cell proliferation incubated for 4 hrs by MTS assay; format: functional, cell-based; conditions: HepG2, 4 h; outline: as §1
[34] = tested on: HT-29; experiment: Cytotoxicity against human HT-29 cells assessed as inhibition of cell proliferation incubated for 4 hrs by MTS assay; format: functional, cell-based; conditions: HT-29, 4 h; outline: as §1
[35] = tested on: A549; experiment: Cytotoxicity against human A549 cells assessed as inhibition of cell proliferation incubated for 4 hrs by MTS assay; format: functional, cell-based; conditions: A549, 4 h; outline: as §1
[36] = tested on: K562; experiment: Cytotoxicity against human K562 cells assessed as inhibition of cell proliferation incubated for 4 hrs by MTS assay; format: functional, cell-based; conditions: K562, 4 h; outline: as §1
[37] = tested on: SK-MEL-2; experiment: Cytotoxicity against human SK-MEL-2 cells assessed as inhibition of cell proliferation incubated for 4 hrs by MTS assay; format: functional, cell-based; conditions: SK-MEL-2, 4 h; outline: as §1
[38] = tested on: MDA-MB-231; experiment: Cytotoxicity against human MDA-MB-231 cells assessed as inhibition of cell proliferation incubated for 4 hrs by MTS assay; format: functional, cell-based; conditions: MDA-MB-231, 4 h; outline: as §1

In the case of `NCCCC[C@H](NC(=O)C(NC(=O)[C@H](Cc1c[nH]c2ccccc12)NC(=O)[C@H](CCCCN)NC(=O)[C@H](CCCCN)NC(=O)[C@H](Cc1c[nH]c2ccccc12)NC(=O)[C@H](Cc1c[nH]c2ccccc12)NC(=O)[C@H](CCCCN)NC(=O)[C@@H](N)CCCCN)C(c1ccccc1)c1ccccc1)C(N)=O` (stereo partly drawn) (H-KKWWKKW[ξDip]K-NH2), the IC50 [1] is reported as 3.2 µM, the IC50 [2] is reported as 2.5 µM and the IC50 [3] is reported as 2.2 µM. For the same compound, the IC50 [4] was 2.4 µM, the IC50 [5] was 7.2 µM and the IC50 at 4 h [6] was 34.3 µM. It also gave an IC50 [7] of 2.9 µM, an IC50 [8] of 2.3 µM and an IC50 [9] of 3.6 µM. The IC50 [10] was 6.6 µM, the IC50 [11] was 3.3 µM and the IC50 [12] was 8.3 µM. It also gave an IC50 at 4 h [13] of 16.3 µM, an IC50 [14] of 3.8 µM and an IC50 [15] of 2.1 µM. The IC50 [16] was 1.2 µM, the IC50 [17] was 4.8 µM and the IC50 [18] was 5.1 µM. The IC50 [19] was 4 µM, the IC50 [20] was 2.6 µM and the IC50 [21] was 3.4 µM. The IC50 [22] was 4.9 µM, the IC50 [23] was 2.6 µM and the IC50 [24] was 1.9 µM. For the same compound, the IC50 [25] was 3.4 µM, the IC50 [26] was 1.7 µM and the IC50 [27] was 3 µM. The IC50 [28] was 3.2 µM, the IC50 [29] was 3.7 µM and the IC50 [30] was 2.3 µM. The IC50 [31] was 1.2 µM, the IC50 [32] was 5.2 µM and the IC50 [33] was 6.7 µM. It also gave an IC50 [34] of 3.3 µM, an IC50 [35] of 2.8 µM and an IC50 [36] of 3 µM. It also gave an IC50 [37] of 5.2 µM and an IC50 [38] of 3.6 µM.
